# Experiments:
# Assay type in all cases: functional
# [1] = tested on: Stenotrophomonas maltophilia; experiment: Antimicrobial activity against Stenotrophomonas maltophilia clinical isolate after 18 to 22 hrs by broth microdilution method in presence of beta-lactamase inhibitor BLI-489
# Outline: (§1)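 CLSI broth microdilution in Mueller-Hinton II broth. Serial dilutions of piperacillin were tested with BLI-489 held at a constant 4 μg/ml. Inoculum was 10^5 CFU/ml. Plates were incubated 18 to 22 h at 35°C in ambient air. MIC was the lowest concentration giving complete growth inhibition by unaided eye.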
# [2] = tested on: Proteus mirabilis; experiment: Antimicrobial activity against Proteus mirabilis clinical isolate after 18 to 22 hrs by broth microdilution method in presence of beta-lactamase inhibitor BLI-489; outline: as §1
# [3] = tested on: Pseudomonas aeruginosa; experiment: Antimicrobial activity against Pseudomonas aeruginosa clinical isolate after 18 to 22 hrs by broth microdilution method in presence of beta-lactamase inhibitor Tazobactam
# Outline: (§2)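 Piperacillin-tazobactam was tested by CLSI broth microdilution in Mueller-Hinton II broth against clinical isolates. Inoculum was 10^5 CFU/ml, with 18 to 22 h incubation at 35°C in ambient air. MIC was read as the lowest concentration completely inhibiting visible growth.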
# [4] = tested on: Bacteroides uniformis; experiment: Antimicrobial activity against Bacteroides uniformis clinical isolate after 18 to 22 hrs by broth microdilution method
# [5] = tested on: Streptococcus pneumoniae; experiment: Antimicrobial activity against penicillin-resistant Streptococcus pneumoniae clinical isolate after 18 to 22 hrs by broth microdilution method in presence of beta-lactamase inhibitor Tazobactam
# Outline: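 CLSI broth microdilution in Mueller-Hinton II broth with 5% lysed horse blood. Antibiotic in serial dilution with the β-lactamase inhibitor held at a constant 4 μg/ml. Inoculum 10^5 CFU/ml. Incubated 18 to 22 h at 35°C in ambient air. MIC is the lowest concentration with no growth visible to the eye.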
# [6] = tested on: Streptococcus pneumoniae; experiment: Antimicrobial activity against penicillin-susceptible Streptococcus pneumoniae clinical isolate after 18 to 22 hrs by broth microdilution method in presence of beta-lactamase inhibitor Tazobactam
# Outline: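 Broth microdilution per CLSI in Mueller-Hinton II broth supplemented with 5% lysed horse blood, using serial dilutions of piperacillin-tazobactam. Inoculum was 10^5 CFU/ml. Incubation was 18 to 22 h at 35°C in ambient air. MIC was the lowest concentration with no growth visible to the unaided eye.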
# [7] = tested on: Klebsiella aerogenes; experiment: Antimicrobial activity against Enterobacter aerogenes clinical isolate after 18 to 22 hrs by broth microdilution method in presence of beta-lactamase inhibitor BLI-489
# Outline: (§3)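 CLSI broth microdilution in Mueller-Hinton II broth. Piperacillin serial dilutions were combined with BLI-489 held constant at 4 μg/ml. Inoculum was 10^5 CFU/ml. Plates were incubated 18 to 22 h at 35°C in ambient air. MIC was the lowest concentration completely inhibiting growth seen by the unaided eye. Piperacillin-tazobactam interpretive criteria were applied.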
# [8] = tested on: Enterococcus gallinarum; experiment: Antimicrobial activity against Enterococcus gallinarum clinical isolate after 18 to 22 hrs by broth microdilution method in presence of beta-lactamase inhibitor BLI-489; outline: as §1
# [9] = tested on: Klebsiella aerogenes; experiment: Antimicrobial activity against AmpC beta-lactamase-producing Enterobacter aerogenes clinical isolate after 18 to 22 hrs by broth microdilution method in presence of beta-lactamase inhibitor Tazobactam
# Outline: (§4)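 Piperacillin-tazobactam was tested on recent clinical isolates by CLSI broth microdilution in Mueller-Hinton II broth, with tazobactam at constant 4 μg/ml. Wells held 10^5 CFU/ml and were incubated 18 to 22 h at 35°C in ambient air. MIC was the lowest concentration with no growth visible to the unaided eye.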
# [10] = tested on: Staphylococcus aureus; experiment: Antimicrobial activity against methicillin-susceptible Staphylococcus aureus clinical isolate after 18 to 22 hrs by broth microdilution method in presence of beta-lactamase inhibitor Tazobactam
# Outline: (§5)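 CLSI broth microdilution of piperacillin-tazobactam in Mueller-Hinton II broth with serial dilutions. Inoculum was 10^5 CFU/ml. Incubation was 18 to 22 h at 35°C in ambient air. MIC was read as the lowest concentration giving complete inhibition of growth visible to the unaided eye.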
# [11] = tested on: Acinetobacter johnsonii; experiment: Antimicrobial activity against Acinetobacter johnsonii clinical isolate after 18 to 22 hrs by broth microdilution method in presence of beta-lactamase inhibitor Tazobactam; outline: as §4
# [12] = tested on: Haemophilus influenzae; experiment: Antimicrobial activity against beta-lactamase-producing Haemophilus influenzae clinical isolate after 18 to 22 hrs by broth microdilution method in presence of beta-lactamase inhibitor Tazobactam
# Outline: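 […] was used for CLSI broth microdilution with piperacillin-tazobactam. Inoculum was 10^5 CFU/ml, incubated 18 to 22 h at 35°C in ambient air. MIC was the lowest concentration with no growth visible to the unaided eye.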
# [13] = tested on: Staphylococcus haemolyticus; experiment: Antimicrobial activity against Staphylococcus haemolyticus clinical isolate after 18 to 22 hrs by broth microdilution method in presence of beta-lactamase inhibitor Tazobactam; outline: as §2
# [14] = tested on: Escherichia coli; experiment: Antimicrobial activity against class A extended spectrum beta-lactamase- producing Escherichia coli clinical isolate after 18 to 22 hrs by broth microdilution method in presence of beta-lactamase inhibitor Tazobactam; outline: as §5
# [15] = tested on: Providencia rettgeri; experiment: Antimicrobial activity against Providencia rettgeri clinical isolate after 18 to 22 hrs by broth microdilution method in presence of beta-lactamase inhibitor Tazobactam; outline: as §2
# [16] = tested on: Pseudomonas aeruginosa; experiment: Antimicrobial activity against Pseudomonas aeruginosa clinical isolate after 18 to 22 hrs by broth microdilution method in presence of beta-lactamase inhibitor BLI-489; outline: as §1
# [17] = tested on: Enterobacter cloacae; experiment: Antimicrobial activity against AmpC beta-lactamase-producing Enterobacter cloacae clinical isolate after 18 to 22 hrs by broth microdilution method in presence of beta-lactamase inhibitor Tazobactam; outline: as §4
# [18] = tested on: Serratia marcescens; experiment: Antimicrobial activity against AmpC beta-lactamase-producing Serratia marcescens clinical isolate after 18 to 22 hrs by broth microdilution method in presence of beta-lactamase inhibitor Tazobactam; outline: as §4
# [19] = tested on: Citrobacter freundii; experiment: Antimicrobial activity against Citrobacter freundii clinical isolate after 18 to 22 hrs by broth microdilution method in presence of beta-lactamase inhibitor Tazobactam; outline: as §4
# [20] = tested on: Proteus vulgaris; experiment: Antimicrobial activity against Proteus vulgaris clinical isolate after 18 to 22 hrs by broth microdilution method in presence of beta-lactamase inhibitor BLI-489; outline: as §1
# [21] = tested on: Bacteroides thetaiotaomicron; experiment: Antimicrobial activity against Bacteroides thetaiotaomicron clinical isolate after 18 to 22 hrs by broth microdilution method in presence of beta-lactamase inhibitor Tazobactam
# [22] = tested on: Burkholderia cepacia; experiment: Antimicrobial activity against Burkholderia cepacia clinical isolate after 18 to 22 hrs by broth microdilution method in presence of beta-lactamase inhibitor BLI-489; outline: as §3
smiles,measurement,setting,value
CCN1CCN(C(=O)N[C@@H](C(=O)N[C@@H]2C(=O)N3[C@@H]2SC(C)(C)[C@@H]3C(=O)O)c2ccccc2)C(=O)C1=O [PIPERACILLIN],MIC50,[1],> 128 µg/mL
same,MIC90,[1],> 128 µg/mL
same,MIC50,[2],0.25 µg/mL
same,MIC90,[2],0.5 µg/mL
same,MIC50,[3],16 µg/mL
same,MIC90,[3],> 128 µg/mL
same,MIC50,[4],16 µg/mL
same,MIC90,[4],32 µg/mL
same,MIC50,[5],2 µg/mL
same,MIC90,[5],4 µg/mL
same,MIC50,[6],0.008 µg/mL
same,MIC90,[6],0.015 µg/mL
same,MIC50,[7],2 µg/mL
same,MIC90,[7],64 µg/mL
same,MIC50,[8],2 µg/mL
same,MIC90,[8],8 µg/mL
same,MIC,[9],> 8 µg/mL
same,MIC50,[9],4 µg/mL
same,MIC90,[9],16 µg/mL
same,MIC50,[10],1 µg/mL
same,MIC90,[10],2 µg/mL
same,MIC50,[11],≤ 0.12 µg/mL
same,MIC90,[11],32 µg/mL
same,MIC50,[12],0.008 µg/mL
same,MIC90,[12],0.03 µg/mL
same,MIC50,[13],32 µg/mL
same,MIC90,[13],> 128 µg/mL
same,MIC50,[14],16 µg/mL
same,MIC90,[14],32 µg/mL
same,MIC50,[15],2 µg/mL
same,MIC90,[15],16 µg/mL
same,MIC50,[16],8 µg/mL
same,MIC90,[16],64 µg/mL
same,MIC50,[17],8 µg/mL
same,MIC90,[17],32 µg/mL
same,MIC50,[18],8 µg/mL
same,MIC90,[18],16 µg/mL
same,MIC50,[19],64 µg/mL
same,MIC90,[19],128 µg/mL
same,MIC50,[20],0.5 µg/mL
same,MIC90,[20],1 µg/mL
same,MIC50,[21],4 µg/mL
same,MIC90,[21],8 µg/mL
same,MIC50,[22],1 µg/mL
same,MIC90,[22],2 µg/mL

# From ChEMBL document CHEMBL1629583, “Establishment of in vitro susceptibility testing methodologies and comparative activities of piperacillin in combination with the penem {beta}-lactamase inhibitor BLI-489” (2009)
